Bioassay records: PubChem BioAssay, Johns Hopkins Ion Channel Center
KCNK3 block – human KCNK3 channel inhibitors, primary screen, CHO cells, FluxOR thallium flux, B-score; Potassium channel subfamily K member 3 (Homo sapiens), O14649; FluxOR fluorescence; active compounds read low; B-score at 10 µM; actives 0.84% (n = 340,000);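 active = B-score under library mean minus 4 SD, starting fluorescence ratio at most library mean plus 5 SD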;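 note: more negative B-score means stronger inhibition of thallium flux through KCNK3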
Kir21 block – inhibitors of mouse Kir2.1 inward-rectifier potassium channel | Inward rectifier potassium channel 2 (Mus musculus), P35561 | HEK293-Kir2.1, FluxOR thallium flux fluorescence; active compounds read low | B-score at 10 µM | actives 0.85% (n = 310,000) | AID 1672, 2009;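 active = fluorescence ratio B-score at or below minus 3 SD of library scores, with starting-brightness B-score within 2 SD, cut at about -4.2 in these data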;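 note: channel flux triggered by added potassium and thallium sulfate stimulus; B-score of peak minus minimum fluorescence over baseline after thallium stimulus; more negative B-score means stronger Kir2.1 block with less thallium influx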
Target sequence (P35561 whole entry, looked up): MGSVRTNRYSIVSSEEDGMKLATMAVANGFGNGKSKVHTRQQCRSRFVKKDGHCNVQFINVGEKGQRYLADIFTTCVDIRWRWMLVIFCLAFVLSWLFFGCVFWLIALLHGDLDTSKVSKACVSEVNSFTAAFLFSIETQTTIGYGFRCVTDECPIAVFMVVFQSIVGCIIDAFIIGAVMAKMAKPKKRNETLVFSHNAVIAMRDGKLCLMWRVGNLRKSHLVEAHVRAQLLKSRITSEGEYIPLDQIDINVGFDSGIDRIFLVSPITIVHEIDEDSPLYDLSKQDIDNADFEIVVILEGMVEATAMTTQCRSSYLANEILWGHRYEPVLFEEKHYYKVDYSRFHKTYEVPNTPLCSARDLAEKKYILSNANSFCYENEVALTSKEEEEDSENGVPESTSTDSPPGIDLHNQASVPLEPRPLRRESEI
hERG protect – hERG rescue from dofetilide block, primary screen, cell-based, CHO-hERG, FluxOR thallium flux, dofetilide IC70; AID 1511, 2009; activation (rescue from dofetilide block), less the hit threshold, % at 10 µM; actives 0.51% (n = 310,000); Voltage-gated inwardly rectifying potassium channel KCNH2 (Homo sapiens), Q12809; dofetilide IC70 present;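 active = activation above the mean of controls blocked by dofetilide plus 5 SD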;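 note: thallium influx through hERG after potassium depolarization seen as dye fluorescence rise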
KCNK9 block – KCNK9 potassium channel inhibitors, primary screen, HEK293 cells, thallium flux; Potassium channel subfamily K member 9 (Homo sapiens), Q9NPC2; FluxOR thallium flux fluorescence; active compounds read low; B-score at 10 µM; actives 1.2% (n = 310,000); AID 488922, 2010;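 active = ratio B-score over 3 SD below the library mean, with starting fluorescence within 5 SD of its mean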;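 note: negative B-score means less thallium flux so channel inhibition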
KCNQ1 pot – potentiators or activators of KCNQ1 channel, primary screen, cell-based, thallium flux, high-throughput | CHO-K1 KCNQ1, thallium flux FluxOR fluorescence; active compounds read high | B-score at 10 µM | actives 0.35% (n = 310,000) | AID 2648, 2010;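 active = fluorescence ratio B-score, a plate-corrected score, at least three library SD, with initial intensity B-score within 5 SD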
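Doses: Single concentration per compound, DMSO matched to controls | Test system: KCNQ1-transfected CHO-K1 cells | Timing: 90 min dye loading and 20 min compound exposure, both at room temperature | Measured by: Kinetic FluxOR thallium fluorescence, 10-s 1-Hz baseline, 110-s post-stimulus read | Medium: Assay buffer with matched DMSO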
KCNQ1 block – inhibitors of human KCNQ1 channel, primary screen, cell-based, thallium flux, high-throughput; Potassium voltage-gated channel subfamily KQT member 1 (Homo sapiens), P51787; CHO-K1 KCNQ1, FluxOR thallium flux fluorescence; active compounds read high; B-score at 10 µM; actives 1.3% (n = 310,000); AID 2642, 2010;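 active = compounds whose thallium flux B-score, printed positive for inhibition, exceeds three library SD while starting fluorescence stays within three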;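 note: channel opened by potassium depolarization with thallium stimulus after 20 min compound exposure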
* = called active by the depositor; i = inactive; nt = no result given. Sampled rows, rich in hits. Any-hit rate of the full collection: about 3.7%.

SMILES	KCNK3 block	Kir21 block	hERG protect	KCNK9 block	KCNQ1 pot	KCNQ1 block
O=C1NC(=S)N(c2ccccc2F)C(=O)/C1=C\c1cccs1	i	1.1	22*	i	i	i
Cc1ccc(OP(=O)(O)Oc2ccc(C)cc2)cc1	i	-0.28	-4	i	i	i
CC(C)OC(=O)Cc1ccccc1	i	nt	nt	nt	nt	nt
COC(=O)C1C(O)CC2CCC1N2C (stereo unspecified)	i	nt	nt	nt	nt	nt
COC(=O)C1=C(c2cccc(OC)c2OC)C[C@@H]2CC[C@H]1N2C(=O)NCCO	i	-0.76	-5	i	i	i
CN1C(=O)/C(=C/c2ccc(Cl)s2)C(=O)NC1=S	i	0.27	5.2*	i	i	i
CC1CCN(C(CC(=O)c2ccccc2)C(=O)c2ccccc2)CC1 (stereo unspecified)	-9.1*	nt	nt	nt	nt	nt
CCOC(=O)C(O)(c1ccc(N(CC)C(=O)COc2ccccc2)cc1)C(F)(F)F (stereo unspecified)	i	-1.3	-10	i	i	i
COc1cc(OC)c(OC)cc1CNCCc1cccc(F)c1	i	-0.94	-4	i	i	i
CC(C)(C)c1ccc(CSc2cnn(C(C)(C)C)c(=O)c2Cl)cc1	i	2	-15	i	i	11*
COc1cc(CCN)ccc1O	i	nt	nt	nt	nt	nt
CN1CCN(CC#CCOc2ccc(Cl)cc2)CC1	i	-0.99	9.8*	i	i	i
CCOc1ccc(-n2c(-c3ccoc3)nc3ccccc3c2=O)cc1	i	0.05	-13	i	i	i
CC(=O)N1N=C(c2c(O)n(C)c(=O)n(C)c2=O)CC1c1ccccc1 (stereo unspecified)	i	0.4	-5	i	i	i
COc1ccc(OC)c(N2C(=O)/C(=C/c3ccco3)C(=O)NC2=S)c1	nt	1.9	8.4*	i	i	i
O=C(Cc1ccc(Cl)c(Cl)c1)NCC1(N2CCOCC2)CCCCC1	i	-0.26	-23	i	i	i
c1ccc(-c2cc(-c3ccccc3)[n+](-c3ccccc3)c(-c3ccccc3)c2)cc1	-10*	-6.4*	-35	i	i	13*
Cc1ccsc1/C=C1\C(=O)NC(=S)N(C)C1=O	i	0.02	-3	i	i	8*
CN1C(=O)/C(=C\c2ccc(Br)s2)C(=O)NC1=S	i	-0.55	15*	i	i	i
CNc1cc(Cl)c2nonc2c1[N+](=O)[O-]	i	-6.6*	-24	i	i	10*
Cc1ccccc1N1C(=O)/C(=C/c2ccco2)C(=O)NC1=S	nt	0.55	13*	i	i	i
Oc1ccc(CC2(N3CCCC3)CCCCC2)cc1	i	0	7.7*	i	i	i
Cc1ccc(-c2cc(-c3ccc(C)cc3)[n+](-c3ccc(C(=O)[O-])cc3)c(-c3ccc(C)cc3)c2)cc1	i	-8.2*	-47	i	i	8*
CCC(C)c1ccc(N2C(=O)NC(=O)/C(=C/c3cccn3CCOc3ccc(C)cc3)C2=O)cc1 (stereo unspecified)	i	-0.46	-11	i	i	7*
Cc1cc(C)n2nc(SC(C)C(=O)N3CCC4(CC3)OCCO4)nc2n1 (stereo unspecified)	i	0.27	-11	i	i	i
O=[N+]([O-])c1cccc2c([As](=O)(O)O)cccc12	i	-0.77	-3	i	i	i
